Results on one molecule are retold here after ChEMBL document CHEMBL4346686, “Discovery and biological evaluation of novel androgen receptor antagonist for castration-resistant prostate cancer” (Eur J Med Chem, 2019).

The structures appear in SMILES notation.

For one series, the system named is VCaP. Briefly: Antitumor activity against human VCaP cells xenografted in BALB/c nude mouse assessed as inhibition of tumor growth at 30 mg/kg, po qd administered for 40 days relative to control. In kind it is functional. The note with it: Mus musculus, VCaP, po, 960 h; read-out: TGI. The method, boiled down: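 Male BALB/c nude mice, 5 weeks old, s.c. 1 × 10^7 VCaP cells in DMEM/Matrigel (1:1). Castrated under Nembutal at 150–200 mm3 and randomized (n = 8–10). Once tumors regrew to 200–350 mm3, oral 30 mg/kg qd for 40 days. TGI = [1 − (T − T0)/(C − C0)] × 100 from mean tumor volumes on first and last treatment days.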

The target of series [1] is T1, Steroid 17-alpha-hydroxylase/17,20 lyase (Homo sapiens, UniProt P05093).
T1 sequence (P05093 whole entry): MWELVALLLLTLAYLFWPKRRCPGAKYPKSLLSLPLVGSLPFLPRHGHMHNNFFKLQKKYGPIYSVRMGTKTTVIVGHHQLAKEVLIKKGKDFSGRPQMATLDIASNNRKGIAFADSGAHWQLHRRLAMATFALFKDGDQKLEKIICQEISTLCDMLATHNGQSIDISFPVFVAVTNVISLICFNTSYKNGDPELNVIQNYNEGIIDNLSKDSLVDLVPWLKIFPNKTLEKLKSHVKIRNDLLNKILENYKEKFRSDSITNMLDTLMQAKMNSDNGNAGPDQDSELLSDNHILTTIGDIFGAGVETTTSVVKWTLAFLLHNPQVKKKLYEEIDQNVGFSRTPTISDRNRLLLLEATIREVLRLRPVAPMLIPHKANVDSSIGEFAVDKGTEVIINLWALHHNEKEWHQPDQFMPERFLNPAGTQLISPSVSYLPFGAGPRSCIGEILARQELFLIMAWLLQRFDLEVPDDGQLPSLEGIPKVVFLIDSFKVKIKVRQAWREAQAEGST
Briefly: Inhibition of C-myc/DDK tagged human CYP17A1 expressed in HEK293T cells assessed as reduction in formation of 17-OHP at 10 uM incubated for 30 mins by LC-MS/MS analysis. Format: cell-based. As to conditions: 0.5 h, 10 µM; call rule not given here. The method, boiled down:
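CYP17A1 activity measured as 17α-hydroxyprogesterone formation in 50 mM Tris pH 7.4, 5 mM MgCl2. Incubation 30 min at 37 °C, quenched with 20% trichloroacetic acid; product quantified by LC-MS/MS. Mean ± SD, n = 2.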

Series [2] can be described thus: Toxicity in BALB/c nude mouse xenografted with human VCaP cells assessed as weight loss at 30 mg/kg, po qd administered for 40 days relative to control. Format: organism-based. As to conditions: in vivo, 960 h.
Series [3] is described as follows: AUC (0 to t) in Sprague-Dawley rat at 30 mg/kg, po measured upto 24 hrs by LC-MS/MS analysis. The note with it: in vivo. Format: ADME, organism-based. More on the design: time < 24 hr, dose 30 mg/kg, route oral.
A short description of series [4]: Cmax in Sprague-Dawley rat at 30 mg/kg, po measured at 0.5 hrs by LC-MS/MS analysis. Details: dose 30 mg/kg, route oral. In kind it is ADME, organism-based. As to conditions: in vivo. The method, boiled down: (§1)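 Male SD rats (N = 3), single oral 30 mg/kg in PEG200/DMA (9:1, v/v). Blood from retrobulbar vein at 0–24 h; heparinized plasma, protein precipitation with methanol, LC-MS/MS quantitation; parameters by non-compartmental analysis.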

In the next series the test system is PC-3. As to the kind of experiment: Antiproliferative activity against human PC3 cells assessed as reduction in cell viability incubated for 6 days by CCK8 assay. Format: functional, cell-based. As to conditions: PC-3, 144 h. The method in brief:
(§2)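 Cells seeded (2×10^4 per well for VCaP, 1–3×10^3 for the others) and compound added after 24 h as a 9-point, 3-fold serial dilution. Exposure 6 days, then CCK-8 for 1–4 h and absorbance at 450 nm. IC50 from curve fit, mean of at least two independent experiments run in duplicate.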

Series [5] is described as follows: Half life in Sprague-Dawley rat at 30 mg/kg, po measured upto 24 hrs by LC-MS/MS analysis. In kind it is ADME, organism-based. The note with it: in vivo. The method, boiled down:
as §1

Series [6] concerns the target T2, Androgen receptor (Homo sapiens) (UniProt P10275).
T2 sequence (whole entry): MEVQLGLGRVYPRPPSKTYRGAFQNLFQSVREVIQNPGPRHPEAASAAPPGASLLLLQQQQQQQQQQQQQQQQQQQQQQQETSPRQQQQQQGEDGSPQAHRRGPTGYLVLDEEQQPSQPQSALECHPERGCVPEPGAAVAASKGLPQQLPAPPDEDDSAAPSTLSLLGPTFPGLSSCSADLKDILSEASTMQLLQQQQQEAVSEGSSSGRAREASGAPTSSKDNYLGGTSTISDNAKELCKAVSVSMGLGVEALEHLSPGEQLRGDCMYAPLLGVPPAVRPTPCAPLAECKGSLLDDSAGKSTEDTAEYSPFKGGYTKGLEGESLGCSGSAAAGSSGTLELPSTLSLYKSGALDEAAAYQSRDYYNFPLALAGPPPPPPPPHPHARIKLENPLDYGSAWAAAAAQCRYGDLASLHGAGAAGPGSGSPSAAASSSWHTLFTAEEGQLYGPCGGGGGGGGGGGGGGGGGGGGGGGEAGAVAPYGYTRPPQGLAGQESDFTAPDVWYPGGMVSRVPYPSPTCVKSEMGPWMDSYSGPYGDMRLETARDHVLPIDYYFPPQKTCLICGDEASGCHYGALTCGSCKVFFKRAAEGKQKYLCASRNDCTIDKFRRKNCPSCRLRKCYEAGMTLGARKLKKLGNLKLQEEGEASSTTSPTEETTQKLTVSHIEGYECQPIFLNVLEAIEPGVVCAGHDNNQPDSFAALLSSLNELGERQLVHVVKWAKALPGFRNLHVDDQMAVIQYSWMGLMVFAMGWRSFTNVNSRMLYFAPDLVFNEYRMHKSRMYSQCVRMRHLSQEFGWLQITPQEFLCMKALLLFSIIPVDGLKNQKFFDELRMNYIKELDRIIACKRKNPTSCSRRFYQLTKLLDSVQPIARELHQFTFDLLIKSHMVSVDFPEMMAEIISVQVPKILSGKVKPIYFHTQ
Briefly: Potency index, ratio of IC50 for enzalutamide to IC50 for compound for competitive displacement of [3H]R1881 from human AR expressed in LNCaP cells incubated for 24 hrs by scintillation counting method based radioligand competitive binding assay. Format: cell-based.

Another series has as its target T3, Androgen receptor (Homo sapiens, UniProt P10275).
T3 sequence (P10275 whole entry): T2 sequence (whole entry)
In kind it is cell-based, LNCaP.

For series [7], the target named is T2, Androgen receptor (Homo sapiens). As to the kind of experiment: Antagonist activity at androgen receptor in human VCaP cells assessed as inhibition of R1881-induced FKBP5 mRNA expression after 24 hrs by qRT-PCR analysis. Format: cell-based. The method in brief: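 VCaP cells held 48 h in DMEM with 5% charcoal-stripped FBS, then 24 h with compound plus 0.2 nM R1881. TRIzol RNA extraction, cDNA synthesis, qRT-PCR for the target mRNA normalized to GAPDH; mean ± SD, n = 3.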

For a further series, the system named is L02. As to the kind of experiment: Antiproliferative activity against human L02 cells assessed as reduction in cell viability incubated for 6 days by CCK8 assay. Format: cell-based. As to conditions: L02, 144 h. The method, boiled down:
as §2

The nature of series [8]: Tmax in Sprague-Dawley rat at 30 mg/kg, po measured upto 24 hrs by LC-MS/MS analysis. Format: ADME, organism-based. The note with it: in vivo. The method, boiled down: as §1
A short description of series [9]: Antiproliferative activity against human LNCaP-AR cells assessed as reduction in cell viability incubated for 6 days by CCK8 assay. The note with it: 144 h. Format: functional, cell-based. The method in brief:
as §2

`Cc1ccc(-c2c(C)noc2C)cc1Nc1ccc(C#N)c(Cl)c1`: the inhibition in vivo at 30 mg/kg in the series with VCaP is 44.7%. Also, the “inhibition (INH)” value in series [1] was “Not Active”. Also, the Activity entry was “Non-Toxic” in series [2] and “Dose-dependent effect” in series [7]. Besides, in [3], the exposure AUC(0-t) at 24 h stood at 4040 ng·h/mL. Moreover, the Cmax in [4] is 2320 ng/mL. Also, the IC50 in the series with PC-3 was 23.3 µM; at Androgen receptor, 0.641 µM; in the series with L02, 11.3 µM; in series [9], 0.43 µM. The half-life in series [5] is 4.4 h. The Ratio IC50 in series [6] worked out at 8. Besides, in series [8], the Tmax was determined as 0.5 h.
